Assay: Cytotoxicity against human HuH7 cells assessed as reduction in cell viability by MTS assay
Type: cell-based, Huh-7
How it was run: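 Viability of Huh-7 cells was read by MTS assay.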

Structure (SMILES) | CC50
CCCCCC(=O)N[C@@H](C(=O)N1CCC[C@H]1c1ncc(-c2ccc(-c3ccc(-c4cnc([C@@H]5CCCN5C(=O)[C@H](NC(=O)CCCCC)c5ccccc5)s4)cc3)cc2)s1)c1ccccc1 | > 50 µM
O=C(Cc1ccccc1)N[C@@H](C(=O)N1CCC[C@H]1c1ncc(-c2ccc(-c3ccc(-c4cnc([C@@H]5CCCN5C(=O)[C@H](NC(=O)Cc5ccccc5)c5ccccc5)s4)cc3)cc2)s1)c1ccccc1 | > 50 µM
O=C(CCN1CCOCC1)N[C@H](C(=O)N1CCC[C@H]1c1ncc(-c2ccc(-c3ccc(-c4cnc([C@@H]5CCCN5C(=O)[C@H](NC(=O)CCN5CCOCC5)c5ccccc5)s4)cc3)cc2)s1)c1ccccc1 | > 50 µM
O=C(N[C@H](C(=O)N1CCC[C@H]1c1ncc(-c2ccc(-c3ccc(-c4cnc([C@@H]5CCCN5C(=O)[C@H](NC(=O)C5CCC5)c5ccccc5)s4)cc3)cc2)s1)c1ccccc1)C1CCC1 | > 50 µM
O=C(N[C@H](C(=O)N1CCC[C@H]1c1ncc(-c2ccc(-c3ccc(-c4cnc([C@@H]5CCCN5C(=O)[C@H](NC(=O)C5CCCCC5)c5ccccc5)s4)cc3)cc2)s1)c1ccccc1)C1CCCCC1 | > 50 µM
CN1CCN(CCC(=O)N[C@@H](C(=O)N2CCC[C@H]2c2ncc(-c3ccc(-c4ccc(-c5cnc([C@@H]6CCCN6C(=O)[C@H](NC(=O)CCN6CCN(C)CC6)c6ccccc6)s5)cc4)cc3)s2)c2ccccc2)CC1 | > 50 µM
COC(=O)N[C@@H](CC(C)C)C(=O)N1CCC[C@H]1c1ncc(-c2ccc(-c3ccc(-c4cnc([C@@H]5CCCN5C(=O)[C@H](CC(C)C)NC(=O)OC)s4)cc3)cc2)s1 | > 50 µM
O=C(N[C@H](C(=O)N1CCC[C@H]1c1ncc(-c2ccc(-c3ccc(-c4cnc([C@@H]5CCCN5C(=O)[C@H](NC(=O)c5ccncc5)c5ccccc5)s4)cc3)cc2)s1)c1ccccc1)c1ccncc1 | > 50 µM
COC(=O)N[C@H](C(=O)N1CCC[C@H]1c1ncc(-c2ccc(-c3ccc(-c4cnc([C@@H]5CCCN5C(=O)[C@@H](NC(=O)OC)C(C)(C)C)s4)cc3)cc2)s1)C(C)(C)C | > 50 µM
CCOC(=O)N[C@H](C(=O)N1CCC[C@H]1c1ncc(-c2ccc(-c3ccc(-c4cnc([C@@H]5CCCN5C(=O)[C@@H](NC(=O)OCC)C(C)C)s4)cc3)cc2)s1)C(C)C | > 50 µM
CS(=O)(=O)N[C@@H](C(=O)N1CCC[C@H]1c1ncc(-c2ccc(-c3ccc(-c4cnc([C@@H]5CCCN5C(=O)[C@H](NS(C)(=O)=O)c5ccccc5)s4)cc3)cc2)s1)c1ccccc1 | > 50 µM
O=C(N[C@H](C(=O)N1CCC[C@H]1c1ncc(-c2ccc(-c3ccc(-c4cnc([C@@H]5CCCN5C(=O)[C@H](NC(=O)c5ccccn5)c5ccccc5)s4)cc3)cc2)s1)c1ccccc1)c1ccccn1 | > 50 µM
O=C(N[C@H](C(=O)N1CCC[C@H]1c1ncc(-c2ccc(-c3ccc(-c4cnc([C@@H]5CCCN5C(=O)[C@H](NC(=O)N5CCCCC5)c5ccccc5)s4)cc3)cc2)s1)c1ccccc1)N1CCCCC1 | > 50 µM
CC(C)(C)C(=O)N[C@@H](C(=O)N1CCC[C@H]1c1ncc(-c2ccc(-c3ccc(-c4cnc([C@@H]5CCCN5C(=O)[C@H](NC(=O)C(C)(C)C)c5ccccc5)s4)cc3)cc2)s1)c1ccccc1 | > 50 µM
CC(C)[C@@H](NC(=O)C1CC1)C(=O)N1CCC[C@H]1c1ncc(-c2ccc(-c3ccc(-c4cnc([C@@H]5CCCN5C(=O)[C@H](NC(=O)C5CC5)C(C)C)s4)cc3)cc2)s1 | > 50 µM
O=C(N[C@H](C(=O)N1CCC[C@H]1c1ncc(-c2ccc(-c3ccc(-c4cnc([C@@H]5CCCN5C(=O)[C@H](NC(=O)c5cccs5)c5ccccc5)s4)cc3)cc2)s1)c1ccccc1)c1cccs1 | > 50 µM
CCCC(=O)N[C@H](C(=O)N1CCC[C@H]1c1ncc(-c2ccc(-c3ccc(-c4cnc([C@@H]5CCCN5C(=O)[C@H](NC(=O)CCC)c5ccccc5)s4)cc3)cc2)s1)c1ccccc1 | > 50 µM

Structure (SMILES) | CC50
O=C(CCn1cccc1)N[C@H](C(=O)N1CCC[C@H]1c1ncc(-c2ccc(-c3ccc(-c4cnc([C@@H]5CCCN5C(=O)[C@H](NC(=O)CCn5cccc5)c5ccccc5)s4)cc3)cc2)s1)c1ccccc1 | > 50 µM
O=C(N[C@@H](C(=O)N1CCC[C@H]1c1ncc(-c2ccc(-c3ccc(-c4cnc([C@@H]5CCCN5C(=O)[C@H](NC(=O)C5CC5)C5CCCCC5)s4)cc3)cc2)s1)C1CCCCC1)C1CC1 | > 50 µM
O=C(N[C@@H](C(=O)N1CCC[C@H]1c1ncc(-c2ccc(-c3ccc(-c4cnc([C@@H]5CCCN5C(=O)[C@H](NC(=O)C5CCC5)c5ccccc5)s4)cc3)cc2)s1)c1ccccc1)C1CCC1 | > 50 µM
O=C(N[C@H](C(=O)N1CCC[C@H]1c1ncc(-c2ccc(-c3ccc(-c4cnc([C@@H]5CCCN5C(=O)[C@H](NC(=O)c5ccsc5)c5ccccc5)s4)cc3)cc2)s1)c1ccccc1)c1ccsc1 | > 50 µM
O=C(CCN1CCCCC1)N[C@H](C(=O)N1CCC[C@H]1c1ncc(-c2ccc(-c3ccc(-c4cnc([C@@H]5CCCN5C(=O)[C@H](NC(=O)CCN5CCCCC5)c5ccccc5)s4)cc3)cc2)s1)c1ccccc1 | > 50 µM
CCC(=O)N[C@@H](C(=O)N1CCC[C@H]1c1ncc(-c2ccc(-c3ccc(-c4cnc([C@@H]5CCCN5C(=O)[C@H](NC(=O)CC)c5ccccc5)s4)cc3)cc2)s1)c1ccccc1 | > 50 µM
O=C(N[C@H](C(=O)N1CCC[C@H]1c1ncc(-c2ccc(-c3ccc(-c4cnc([C@@H]5CCCN5C(=O)[C@H](NC(=O)c5cccnc5)c5ccccc5)s4)cc3)cc2)s1)c1ccccc1)c1cccnc1 | > 50 µM
O=C(N[C@@H](C(=O)N1CCC[C@H]1c1ncc(-c2ccc(-c3ccc(-c4cnc([C@@H]5CCCN5C(=O)[C@H](NC(=O)c5ccncc5)c5ccccc5)s4)cc3)cc2)s1)c1ccccc1)c1ccncc1 | > 50 µM
CC(C)[C@H](NC(=O)Oc1ccccc1)C(=O)N1CCC[C@H]1c1ncc(-c2ccc(-c3ccc(-c4cnc([C@@H]5CCCN5C(=O)[C@@H](NC(=O)Oc5ccccc5)C(C)C)s4)cc3)cc2)s1 | > 50 µM
CCCC(=O)N[C@@H](C(=O)N1CCC[C@H]1c1ncc(-c2ccc(-c3ccc(-c4cnc([C@@H]5CCCN5C(=O)[C@H](NC(=O)CCC)c5ccccc5)s4)cc3)cc2)s1)c1ccccc1 | > 50 µM
CC[C@H](NC(=O)OC)C(=O)N1CCC[C@H]1c1ncc(-c2ccc(-c3ccc(-c4cnc([C@@H]5CCCN5C(=O)[C@H](CC)NC(=O)OC)s4)cc3)cc2)s1 | > 50 µM
CN1CCN(CCC(=O)N[C@H](C(=O)N2CCC[C@H]2c2ncc(-c3ccc(-c4ccc(-c5cnc([C@@H]6CCCN6C(=O)[C@H](NC(=O)CCN6CCN(C)CC6)c6ccccc6)s5)cc4)cc3)s2)c2ccccc2)CC1 | > 50 µM
O=C(N[C@@H](C(=O)N1CCC[C@H]1c1ncc(-c2ccc(-c3ccc(-c4cnc([C@@H]5CCCN5C(=O)[C@H](NC(=O)c5ccccc5)c5ccccc5)s4)cc3)cc2)s1)c1ccccc1)c1ccccc1 | > 50 µM
O=C(CCN1CCOCC1)N[C@@H](C(=O)N1CCC[C@H]1c1ncc(-c2ccc(-c3ccc(-c4cnc([C@@H]5CCCN5C(=O)[C@H](NC(=O)CCN5CCOCC5)c5ccccc5)s4)cc3)cc2)s1)c1ccccc1 | > 50 µM
CCCCC(=O)N[C@@H](C(=O)N1CCC[C@H]1c1ncc(-c2ccc(-c3ccc(-c4cnc([C@@H]5CCCN5C(=O)[C@H](NC(=O)CCCC)c5ccccc5)s4)cc3)cc2)s1)c1ccccc1 | > 50 µM
O=C(CCN1CCCC1)N[C@@H](C(=O)N1CCC[C@H]1c1ncc(-c2ccc(-c3ccc(-c4cnc([C@@H]5CCCN5C(=O)[C@H](NC(=O)CCN5CCCC5)c5ccccc5)s4)cc3)cc2)s1)c1ccccc1 | > 50 µM

Source: ChEMBL document CHEMBL4387700, “A novel, potent, and orally bioavailable thiazole HCV NS5A inhibitor for the treatment of hepatitis C virus” (Eur J Med Chem, 2019)
